# Shown are actives, neighbours in structure and some others; about 2.3% of the full set was active somewhere.
# TRPC4 agonist – activators of mouse TRPC4 channel, primary screen, Fluo4 calcium, HEK293 TRPC4beta/mu-opioid cells. Short transient receptor potential channel 4 (Mus musculus), Q9QUQ5. Fluo4 calcium fluorescence; hits give high values. B-score at 10 µM. actives 0.49% (n = 310,000);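 active = B-score above 5 SD of library B-scores, and initial fluorescence ratio not above library mean plus 5 SD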;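 also: positive B-score marks a calcium rise read as TRPC4 activation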
#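 System – HEK293 cells stably co-expressing mouse TRPC4beta and mu-opioid receptor · Signal – Fluo4 calcium-sensitive dye fluorescence, kinetic, 1 Hz baseline · Benchmarks – buffer (low) and maximal DAMGO (high) · Read-out – B score of integrated fluorescence ratio per well · Incubation – dye loading 45 min room temperature, 110 s kinetic read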
# TRPC4 PAM – positive allosteric modulators of TRPC4, primary screen, cell-based, mouse TRPC4beta, HEK293 mu-opioid, Fluo-4 calcium. DAMGO EC20, Fluo-4 Ca2+ flux; hits give high values. actives 0.42% (n = 310,000). AID 2227, 2009. Short transient receptor potential channel 4 (Mus musculus), Q9QUQ5. B-score at 10 µM;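 active = B-score of calcium response area above 5 SD of library B-scores, with initial fluorescence ratio within 5 SD of library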;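 also: B-score of integrated fluorescence ratio over time as area under calcium response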
# TRPC6 activator – mouse TRPC6 channel activators, primary screen, cell-based, HEK293, membrane potential dye | HEK293-TRPC6 membrane potential dye fluorescence; hits give high values | actives 0.13% (n = 310,000) | Short transient receptor potential channel 6 (Mus musculus), Q61143 | AID 2550, 2010 | B-score at 10 µM;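 active = B-score of the integrated fluorescence ratio above library mean plus 3 SD, and starting fluorescence ratio within library mean plus 5 SD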;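 also: higher score means more depolarization so channel activation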
# TRPC4 block – inhibitors of mouse TRPC4 channel, primary screen, Fluo4 calcium, HEK293 TRPC4beta/mu-opioid cells. actives 0.39% (n = 300,000). DAMGO-evoked Fluo4 calcium flux; hits give low values. B-score at 10 µM;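 active = B-score over 3 SD under the library average, no early fluorescence shift, positive overall ratio signal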
#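 Assay system: HEK293 cells with stable TRPC4beta plus mu-opioid receptor expression. Dosing: single dose. Measured by: Fluo4 Ca2+ flux fluorescence. Also added: DAMGO in two steps, submaximal then maximal. Read-out: B score from integrated Fluo4 fluorescence ratio.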
# TRPC6 inhibitor – mouse TRPC6 channel inhibitors, primary screen, cell-based, HEK293, membrane potential dye | Short transient receptor potential channel 6 (Mus musculus), Q61143 | ACh-evoked depolarization; hits give low values | B-score at 10 µM | actives 1.1% (n = 310,000);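 active = B-score under library mean minus 3 SD, initial fluorescence not abnormally high, positive integrated signal ratio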;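 also: B-score derived from integrated fluorescence ratio over the kinetic read; more negative B-score means stronger inhibition of depolarization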
# Numbers without * were called inactive; i = inactive.
SMILES,TRPC4 agonist,TRPC4 PAM,TRPC6 activator,TRPC4 block,TRPC6 inhibitor
CN(C)CCN(C(=O)c1cccc2ccccc12)c1nc2cc3c(cc2s1)OCO3,73*,i,i,i,i
Cc1ccn2c(NC3CCCCC3)c(C)nc2c1,i,i,i,i,i
CCOc1ccc2c(c1)sc(N)[n+]2Cc1cc(C)cc2cccnc12,i,i,i,-7*,i
COc1ccc2c(C)cc(N3CCN(Cc4ccccc4)CC3)nc2c1,i,i,i,i,i
CCCOc1cccc(C(=O)Nc2ccc3c(c2)OCCO3)c1,i,i,i,i,i
CCOC(=O)N1CCN(S(=O)(=O)c2ccc(C(=O)NNc3nc4c(C)cccc4s3)cc2)CC1,i,i,i,i,i
COc1cc2ccccc2cc1C(=O)Nc1nnc(-c2ccncc2)o1,i,i,i,i,i
CCOC(=O)C1(CCOc2ccccc2)CCN(Cc2cnc(C)s2)CC1,115*,i,i,i,i
CC(C)CCn1c(N2CCN(c3cccc(Cl)c3)CC2)nc2c1c(=O)[nH]c(=O)n2C,i,16*,i,i,i
Cc1nc2ccccc2c2oc(C(=O)NCCCN3CC(C)CC(C)C3)cc12 (stereo not given),83*,i,i,i,i
C=CCNCCCCOc1cccc(Br)c1,i,13*,i,i,i
CC(C)CN(C(=O)C1CC1)c1c(N)n(Cc2ccccc2)c(=O)[nH]c1=O,i,31*,i,i,i
Cc1ccc(Nc2nc(NCCCN3CCOCC3)nc(N)c2[N+](=O)[O-])cc1C,i,i,i,i,i
CCN1CCCC(OC(=O)c2cc(-c3ccc(C)cc3)nc3ccccc23)C1 (stereo not given),i,14*,i,i,i
COc1ccc(OC)c(CNc2ncc(-c3cccc([N+](=O)[O-])c3)n2C)c1,i,i,i,i,i
N#C/C(=C/c1cccn1-c1cccc(C(=O)O)c1)c1ccc(Cl)cc1,i,i,i,-6*,i
O=C(Cc1ccccc1)NCCCN1CCN(CCCNC(=O)Cc2ccccc2)CC1,i,11*,i,i,i
CCOC(=O)C1(Cc2cccc(F)c2)CCN(CCCn2cccn2)CC1,i,i,i,i,i
CC(NCc1cc(Br)ccc1OCC(=O)NCc1ccccc1)c1ccccc1 (stereo not given),61*,i,i,-8*,i
Cc1c(N(C)S(=O)(=O)c2cc(C(=O)NCC3CCCO3)ccc2Cl)c(=O)n(-c2ccccc2)n1C (stereo not given),i,i,i,-7*,i
CCN(Cc1cc2cc(C)ccc2[nH]c1=O)C(=O)c1cccc([N+](=O)[O-])c1,i,i,i,i,i
O=C1NC(=O)C2(CCCc3ccccc32)N1 (stereo not given),i,i,i,i,i
Cc1cccc(C)c1NC(=O)C[N+](C)(C)CC(O)COc1cccc2ccccc12 (stereo not given),i,i,i,i,i
Cc1cccc(/C(N)=N/OC(=O)CCCc2ccccc2)c1,i,i,i,i,i
COc1cc(S(=O)(=O)N2CCN(Cc3ccccc3)CC2)ccc1Br,i,10*,i,i,i
SMILES,TRPC4 agonist,TRPC4 PAM,TRPC6 activator,TRPC4 block,TRPC6 inhibitor
CCn1nc(C)c(CN2CCCC(C(=O)c3cccc(OC(C)C)c3)C2)c1C (stereo not given),i,i,i,i,i
NS(=O)(=O)c1ccc(O)c(NC(=O)c2ccc([N+](=O)[O-])cc2)c1,i,i,i,i,i
CC1CN(c2nc3c(c(=O)n(Cc4ccc(Cl)c(Cl)c4)c(=O)n3C)n2C)CC(C)O1 (stereo not given),i,14*,i,i,i
CC1C(=O)Nc2ccccc2N1C(=O)c1ccccc1 (stereo not given),i,i,i,i,i
Cc1ccn2cc(-c3ccc4c(c3)NC(=O)CO4)nc2c1,i,i,i,i,i
CC(C)OC(=O)c1cccnc1SCC(=O)N(C)c1ccccc1,i,i,i,i,i
O=C(c1cccs1)c1no[n+]([O-])c1C(=O)c1cccs1,54*,i,i,i,i
CN1CCN(CC(=O)Nc2c(C(=O)c3ccccc3)oc3ccccc23)CC1,i,i,i,i,i
CCOC(=O)c1c(CC(C)C)csc1N,i,i,i,-6*,i
CCOC(=O)c1ccc(NC(=O)NNC(=O)CCc2ccc(OC)cc2)cc1,i,i,i,i,i
Cc1ccc(SCCCCN2CCNCC2)cc1,i,13*,i,i,i
CCN1CCN(c2ccc(S(=O)(=O)N3CCOCC3)cc2NC(=O)/C=C/c2ccc(OC)cc2OC)CC1,101*,i,i,i,i
COc1ccc(C(=O)NC(=S)NNC(=O)Cc2cccs2)cc1,49*,i,i,i,i
CC(C)CC1NC(C(=O)O)Cc2c1[nH]c1ccccc21 (stereo not given),i,i,i,i,i
CC1CCN(CCc2nc3cc(NS(=O)(=O)c4ccc(F)cc4)ccc3n2C)CC1,i,15*,i,i,i
COc1cccc(-c2nn(-c3ccc(F)cc3)cc2C(=O)NCC2CCCO2)c1 (stereo not given),i,i,i,i,i
CCCN(CC#CC(O)(c1ccccc1)c1cccnc1)CCC (stereo not given),i,i,i,i,i
Cc1cc([N+](=O)[O-])ccc1NC(=O)CSc1nncn1-c1cccnc1,i,i,i,i,i
COc1cccc(C(=O)N(C)CC2CCN(CCc3cccc(C(F)(F)F)c3)CC2)c1,109*,i,i,i,i

# Source: PubChem BioAssay (Johns Hopkins Ion Channel Center)
